Test [1] deals with T1, Integrin alpha-IIb/beta-3 (Homo sapiens, UniProt P05106+P08514). The test is described as follows: Displacement of L-736,622 from purified resting Fibrinogen Receptor. Format: protein-complex assay. Summed up: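 Human platelet GPIIb/IIIa, unactivated form from Sephacryl S-300HR (typically 600 nM), in Triton X-100 buffer pH 7.4 with Ca²⁺/Mg²⁺. Used 1 μM fluorescent ligand L-736,622 at room temperature, read by fluorescence displacement. KD was calculated using 3.7 nM as the probe KD.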
Target sequence in this assay (P05106 27-788 limits assumed): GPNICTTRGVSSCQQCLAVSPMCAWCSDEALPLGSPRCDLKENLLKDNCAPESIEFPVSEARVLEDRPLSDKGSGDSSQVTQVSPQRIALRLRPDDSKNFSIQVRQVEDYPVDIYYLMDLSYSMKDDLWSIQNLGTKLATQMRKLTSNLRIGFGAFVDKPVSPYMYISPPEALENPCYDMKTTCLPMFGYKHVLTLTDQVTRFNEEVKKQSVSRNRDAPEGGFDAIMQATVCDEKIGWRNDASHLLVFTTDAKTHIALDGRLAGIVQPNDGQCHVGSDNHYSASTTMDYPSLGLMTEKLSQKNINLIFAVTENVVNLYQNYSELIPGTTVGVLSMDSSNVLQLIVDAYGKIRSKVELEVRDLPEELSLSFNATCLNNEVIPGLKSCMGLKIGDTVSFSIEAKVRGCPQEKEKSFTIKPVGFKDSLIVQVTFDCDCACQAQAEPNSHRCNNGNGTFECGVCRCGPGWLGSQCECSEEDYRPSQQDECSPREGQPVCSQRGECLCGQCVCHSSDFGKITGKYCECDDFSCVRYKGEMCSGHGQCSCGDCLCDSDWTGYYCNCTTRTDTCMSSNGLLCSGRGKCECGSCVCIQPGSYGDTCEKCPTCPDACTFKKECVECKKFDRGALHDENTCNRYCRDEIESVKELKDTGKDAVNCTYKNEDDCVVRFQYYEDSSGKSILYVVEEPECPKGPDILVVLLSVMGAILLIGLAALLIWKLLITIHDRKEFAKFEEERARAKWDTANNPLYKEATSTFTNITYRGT
Target sequence in this assay (P08514 32-887 limits assumed): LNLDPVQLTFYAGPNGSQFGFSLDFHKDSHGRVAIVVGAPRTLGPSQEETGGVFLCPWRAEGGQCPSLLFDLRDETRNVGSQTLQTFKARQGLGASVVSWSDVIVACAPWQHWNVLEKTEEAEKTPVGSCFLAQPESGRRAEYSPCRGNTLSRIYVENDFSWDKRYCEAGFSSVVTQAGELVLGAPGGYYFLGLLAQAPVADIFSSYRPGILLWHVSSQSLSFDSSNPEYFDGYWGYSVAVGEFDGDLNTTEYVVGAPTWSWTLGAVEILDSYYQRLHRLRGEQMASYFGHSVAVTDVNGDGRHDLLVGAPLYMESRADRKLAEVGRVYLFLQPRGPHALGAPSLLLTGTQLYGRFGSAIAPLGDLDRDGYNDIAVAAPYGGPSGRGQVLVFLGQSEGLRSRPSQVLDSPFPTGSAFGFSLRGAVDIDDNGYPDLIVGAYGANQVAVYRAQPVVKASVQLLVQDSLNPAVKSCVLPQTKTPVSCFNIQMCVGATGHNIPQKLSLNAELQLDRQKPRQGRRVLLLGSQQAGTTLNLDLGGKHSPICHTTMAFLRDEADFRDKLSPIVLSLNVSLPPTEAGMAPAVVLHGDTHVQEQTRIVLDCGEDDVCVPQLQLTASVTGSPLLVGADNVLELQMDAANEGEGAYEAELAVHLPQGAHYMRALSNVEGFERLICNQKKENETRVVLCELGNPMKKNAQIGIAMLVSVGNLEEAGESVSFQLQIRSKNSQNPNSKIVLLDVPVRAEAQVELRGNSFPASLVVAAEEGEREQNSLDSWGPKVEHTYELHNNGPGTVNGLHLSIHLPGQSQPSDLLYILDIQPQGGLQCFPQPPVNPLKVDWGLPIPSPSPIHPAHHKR
Target sequence in this assay (P08514 891-1039 limits assumed): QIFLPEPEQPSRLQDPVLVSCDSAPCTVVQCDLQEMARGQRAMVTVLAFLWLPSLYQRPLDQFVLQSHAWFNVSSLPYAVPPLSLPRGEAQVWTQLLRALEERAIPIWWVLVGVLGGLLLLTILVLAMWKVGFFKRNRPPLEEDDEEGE

For test [2], the target named is T1, Integrin alpha-IIb/beta-3. The test is described as follows: Displacement of [125I]L-692884 from purified Fibrinogen Receptor activated by coating onto yttrium silicate. Format: protein-complex assay. Summed up:
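Purified human GPIIb/IIIa activated by coating on yttrium silicate SPA beads (~0.3 nM) with ~0.3 nM [125I]L-692,884 in 20 mM HEPES, 0.15 M NaCl, pH 7.5, at room temperature. Competitor was tested over a wide concentration range. After equilibration, bound CPM was fitted by nonlinear least squares with a Hill slope to give ED50.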
Background: Displacement assays read how much labelled ligand stays bound in the presence of the test substance.

Test [3] deals with Homo sapiens. The experiment in a line: Inhibition of ADP induced platelet aggregation 75 minutes after administration of 10 ug/kg by gastric lavage. The following applies: 1.25 h. It is filed as functional. Put shortly: (§1)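 Conscious mongrel dogs dosed by gastric lavage with aqueous solution (5 mL, sterile water vehicle); citrated blood at baseline and 20–480 min. PRP (2 × 10⁸ platelets/mL, 37 °C, stirred) aggregated with 10 μM ADP + 1 μM epinephrine; light transmittance; percent inhibition vs pretreatment response. n = 4 or 8.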

Test [4] concerns Canis familiaris. The experiment in a line: Compound was tested for inhibition of extent of ADP-induced platelet aggregation between 1 and 15 min at 30 ug/Kg intravenous bolus in dogs. Format: functional. The note with it: Canis lupus familiaris.
The species named for test [5] is Homo sapiens. The test is described as follows: Inhibition of aggregation of human gel-filtered platelets was measured by light transmittance method. Format: functional. Summed up:
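Human gel-filtered platelets, 2 × 10⁸/mL, with 0.1 mg/mL human fibrinogen and 1 mM CaCl₂ at 37 °C. Aggregation was started with 10 μM ADP added last and followed by light transmittance. IC50 is the concentration halving the aggregation rate vs the uninhibited control, from at least two determinations.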

Test [6] relates to Canis familiaris. The test is described as follows: Ex vivo inhibition of platelet aggregation at 24 hr after the oral administration of 100 mg/kg in dogs. Format: functional. The following applies: Canis lupus familiaris. Put shortly: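 Conscious dogs (n = 4) dosed orally with crystalline compound in gelatin capsules at 100 µg/kg. Ex vivo aggregation was read 24 h later in citrated PRP (2 × 10⁸ platelets/mL, 37 °C, light transmittance). It was expressed as percent inhibition vs the pretreatment baseline.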

A further test has as its target Integrin alpha-5/beta-1 (Homo sapiens, UniProt P05556+P08648). The experiment in a line: Inhibition of human umbilical vein endothelial cells (HUVEC) attachment to fibronectin. It is filed as functional, cell-based.
In a further test the target is Integrin alpha-V/beta-3 (Homo sapiens, UniProt P05106+P06756). The test is described as follows: Inhibition of human umbilical vein endothelial cells (HUVEC) attachment to vitronectin (VN). Format: functional, cell-based.
Chain of Integrin alpha-V/beta-3 (P05106 27-788 limits assumed): as the sequence (P05106 27-788 limits assumed) above
Chain of Integrin alpha-V/beta-3 (P06756 31-889 limits assumed): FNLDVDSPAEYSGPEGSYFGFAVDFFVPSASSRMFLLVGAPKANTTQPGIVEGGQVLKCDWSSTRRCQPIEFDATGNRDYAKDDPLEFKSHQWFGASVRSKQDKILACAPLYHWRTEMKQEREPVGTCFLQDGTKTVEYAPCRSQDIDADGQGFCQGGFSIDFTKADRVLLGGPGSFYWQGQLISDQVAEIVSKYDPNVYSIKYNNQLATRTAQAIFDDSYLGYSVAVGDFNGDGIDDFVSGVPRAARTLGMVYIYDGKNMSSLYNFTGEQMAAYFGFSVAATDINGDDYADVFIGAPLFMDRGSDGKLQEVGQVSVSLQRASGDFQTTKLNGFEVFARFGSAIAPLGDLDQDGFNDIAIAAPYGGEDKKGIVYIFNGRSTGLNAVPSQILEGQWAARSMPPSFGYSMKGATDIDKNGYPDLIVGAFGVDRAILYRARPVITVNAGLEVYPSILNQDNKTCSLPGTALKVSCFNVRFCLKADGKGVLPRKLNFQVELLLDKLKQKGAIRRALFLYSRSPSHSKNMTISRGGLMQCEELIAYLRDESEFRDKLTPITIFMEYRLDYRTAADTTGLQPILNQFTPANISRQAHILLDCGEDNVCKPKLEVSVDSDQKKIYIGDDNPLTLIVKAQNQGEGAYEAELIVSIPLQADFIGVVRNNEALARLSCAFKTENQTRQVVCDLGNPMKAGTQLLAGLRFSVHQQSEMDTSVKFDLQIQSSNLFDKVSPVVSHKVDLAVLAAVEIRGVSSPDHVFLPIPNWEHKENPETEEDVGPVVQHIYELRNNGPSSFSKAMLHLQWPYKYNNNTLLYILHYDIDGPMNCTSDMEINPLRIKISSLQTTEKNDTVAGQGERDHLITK
Chain of Integrin alpha-V/beta-3 (P06756 891-1048 limits assumed): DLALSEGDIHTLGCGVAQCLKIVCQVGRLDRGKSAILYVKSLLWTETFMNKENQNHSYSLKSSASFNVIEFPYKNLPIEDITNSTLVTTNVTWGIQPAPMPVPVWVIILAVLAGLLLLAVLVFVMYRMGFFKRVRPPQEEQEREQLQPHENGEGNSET
The test system of test [7] is Homo sapiens. The experiment in a line: Inhibition of ADP induced platelet aggregation after administration of 10 ug/kg by gastric lavage. It is filed as functional. Summed up:
as §1

The target in test [8] is T1, Integrin alpha-IIb/beta-3. The experiment in a line: Inhibition of human umbilical vein endothelial cells (HUVEC) attachment to fibrinogen (FG). It is filed as functional, cell-based.
Target sequence in this assay (P05106 27-788 limits assumed): as the sequence (P05106 27-788 limits assumed) above
Target sequence in this assay (P08514 32-887 limits assumed): as the sequence (P08514 32-887 limits assumed) above
Target sequence in this assay (P08514 891-1039 limits assumed): as the sequence (P08514 891-1039 limits assumed) above

The structures appear in SMILES notation. pIC50, pKd: −log10 of the molar value.

The pKd is the Kd on a negative log10 scale, so that one unit is a factor of ten. What is called inhibition in vivo is the relative decrease from the control value, in per cent. The pIC50 is −log10 of the IC50, conventionally taken in molar units. A lower pIC50 goes with a high IC50.

Chain of Integrin alpha-5/beta-1 (P05556 21-798 limits assumed): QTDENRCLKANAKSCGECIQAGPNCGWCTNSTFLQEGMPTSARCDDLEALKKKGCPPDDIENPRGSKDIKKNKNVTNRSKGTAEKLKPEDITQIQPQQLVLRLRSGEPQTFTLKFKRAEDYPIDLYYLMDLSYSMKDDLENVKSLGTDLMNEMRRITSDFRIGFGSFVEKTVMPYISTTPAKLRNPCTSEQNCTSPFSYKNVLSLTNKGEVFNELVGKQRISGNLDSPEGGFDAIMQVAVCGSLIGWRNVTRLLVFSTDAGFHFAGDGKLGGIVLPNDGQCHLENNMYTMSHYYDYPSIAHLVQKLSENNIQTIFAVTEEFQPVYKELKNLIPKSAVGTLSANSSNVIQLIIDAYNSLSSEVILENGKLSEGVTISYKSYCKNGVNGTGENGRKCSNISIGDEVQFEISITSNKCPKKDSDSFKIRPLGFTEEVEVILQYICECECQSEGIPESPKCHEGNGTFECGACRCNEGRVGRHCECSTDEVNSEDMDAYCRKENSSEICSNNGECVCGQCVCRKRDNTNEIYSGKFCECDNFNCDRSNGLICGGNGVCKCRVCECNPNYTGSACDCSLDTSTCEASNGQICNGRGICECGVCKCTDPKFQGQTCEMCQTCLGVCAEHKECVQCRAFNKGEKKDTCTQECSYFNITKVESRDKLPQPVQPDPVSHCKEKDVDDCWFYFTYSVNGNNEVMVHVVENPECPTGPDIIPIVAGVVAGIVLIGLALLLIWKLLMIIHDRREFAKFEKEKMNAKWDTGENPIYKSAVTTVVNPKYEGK
Chain of Integrin alpha-5/beta-1 (P08648 42-894 limits assumed): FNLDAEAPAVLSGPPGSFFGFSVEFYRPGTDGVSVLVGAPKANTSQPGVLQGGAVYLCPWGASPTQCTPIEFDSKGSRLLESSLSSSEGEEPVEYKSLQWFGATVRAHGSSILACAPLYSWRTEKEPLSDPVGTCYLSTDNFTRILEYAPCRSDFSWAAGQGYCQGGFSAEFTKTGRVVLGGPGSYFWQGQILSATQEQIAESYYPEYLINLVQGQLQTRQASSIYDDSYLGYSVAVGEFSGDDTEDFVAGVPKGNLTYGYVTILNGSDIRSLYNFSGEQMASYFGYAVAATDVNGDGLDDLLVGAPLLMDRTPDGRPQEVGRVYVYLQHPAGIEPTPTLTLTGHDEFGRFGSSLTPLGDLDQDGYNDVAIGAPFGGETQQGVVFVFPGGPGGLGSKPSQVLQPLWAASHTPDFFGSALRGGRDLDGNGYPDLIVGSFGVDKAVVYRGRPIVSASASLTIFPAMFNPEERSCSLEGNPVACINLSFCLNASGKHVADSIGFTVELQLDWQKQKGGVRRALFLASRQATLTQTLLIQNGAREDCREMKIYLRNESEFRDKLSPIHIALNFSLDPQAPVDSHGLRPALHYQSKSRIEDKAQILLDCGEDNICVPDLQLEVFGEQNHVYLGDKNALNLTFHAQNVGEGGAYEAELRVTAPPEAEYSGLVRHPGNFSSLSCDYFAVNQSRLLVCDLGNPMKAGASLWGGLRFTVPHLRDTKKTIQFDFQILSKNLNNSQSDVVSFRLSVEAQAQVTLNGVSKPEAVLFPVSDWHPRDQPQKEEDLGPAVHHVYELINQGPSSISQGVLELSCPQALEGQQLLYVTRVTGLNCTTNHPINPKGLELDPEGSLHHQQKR
Chain of Integrin alpha-5/beta-1 (P08648 895-1049 limits assumed): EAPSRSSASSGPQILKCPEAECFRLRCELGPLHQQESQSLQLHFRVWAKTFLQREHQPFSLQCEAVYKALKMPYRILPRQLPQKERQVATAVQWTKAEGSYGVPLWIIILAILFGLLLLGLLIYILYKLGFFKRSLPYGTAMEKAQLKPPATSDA

`CCCCS(=O)(=O)N[C@@H](CNC(=O)c1cc2n(n1)CCCN(CCC1CCNCC1)C2=O)C(=O)O` gave a pKd in test [1] of 8.85. Further, the ED50 in [2] was found to be 0.12 nM. Further, the inhibition in vivo at 0.01 mg/kg in the test on Homo sapiens [3] came out at 76%.

`C[C@H](CC(=O)O)NC(=O)CN1CCC[C@@H](CCC2CCNCC2)C1=O` had a negative logarithm of the Kd (pKd) in test [1] of 6.22. The ED50 in test [2] is 5 nM. The inhibition in vivo at 0.03 mg/kg in the test on Canis familiaris [4] is greater than 90%.

In test [1], `CCCCS(=O)(=O)N[C@@H](CNC(=O)c1cc2n(n1)CCN(CCC1CCNCC1)C2=O)C(=O)O` had a pKd of 8.74. The ED50 in test [2] stood at 0.12 nM. Besides, in the test listed under Homo sapiens [5], the negative-log IC50 (pIC50) is 8.05.

The compound `O=C(O)CCNC(=O)c1cc2n(n1)CCN(CCC1CCNCC1)C2=O` had a pKd in test [1] of 6.23. The ED50 in test [2] turned out to be 72 nM. This compound also gave a pIC50 in the test listed under Homo sapiens [5] of 6.60.

Turning to `O=C(O)CCNC(=O)c1cc2n(n1)CCCN(CCC1CCNCC1)C2=O`, the pKd in [1] was 6.17. For the same compound, the ED50 in [2] was 46 nM. Besides, the pIC50 in the test listed under Homo sapiens [5] is 6.33.

In turn, `Cc1ccc(S(=O)(=O)N[C@@H](CNC(=O)c2cc3n(n2)CCCN(CCC2CCNCC2)C3=O)C(=O)O)cc1` had an inhibition in vivo at 100 mg/kg with Canis familiaris [6] greater than 85%. Moreover, the negative logarithm of the Kd (pKd) in [1] is 8.96. Further, the negative-log IC50 (pIC50) against Integrin alpha-5/beta-1 was less than 3.52; at Integrin alpha-V/beta-3, less than 3.52; in the test listed under Homo sapiens [5], 8.10; in [8], less than 3.52. In addition, the ED50 in [2] came to 0.08 nM. The compound also displayed an inhibition in vivo at 0.01 mg/kg with Homo sapiens [7] greater than 65%.

These data come from ChEMBL document CHEMBL1130054, “Non-peptide glycoprotein IIb/IIIa inhibitors. 17. Design and synthesis of orally active, long-acting non-peptide fibrinogen receptor antagonists” (J Med Chem, 1997).
